One series relates to Escherichia coli. The experiment in a line: Antimicrobial activity against Escherichia coli tolC at 20 ug by agar diffusion test. The format is functional. The following applies: read-out: IZ. In outline: (§1)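 Agar diffusion on 6 mm paper disks loaded with 20 µL of a 1 mg/mL methanol solution (20 µg). Bacteria from the HZI collection were grown on standard media and seeded into agar medium at a final OD of 0.01. Plates were incubated at 30 °C, and inhibition zone diameter (mm) was read after 1 and 2 days.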

Another series deals with Wickerhamomyces anomalus. The series can be described thus: Antimicrobial activity against Hansenula anomala at 20 ug by agar diffusion test. Type of series: functional. The settings on record: read-out: IZ. The essentials: (§2)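 Yeasts from the HZI collection were seeded into agar medium at a final OD of 0.1. Paper disks (6 mm) carried 20 µg of compound, applied as 20 µL of 1 mg/mL in MeOH. Plates were kept at 30 °C, and inhibition zone diameters (mm) were measured at days 1 and 2.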
On the technique in general: A growth-free zone around the sample is the usual read-out of agar diffusion tests.

Series [1] is described as follows: DPPH radical scavenging activity at 200 umol/L relative to control. The format is functional. The essentials: (§3)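 Samples in EtOH (1000 µL at 200 or 40 µM) were mixed with 250 µL of 1 mM DPPH stock and 750 µL EtOH, then held at RT in the dark for 30 min. Absorbance was read at 517 nm. Scavenging % = 100 − (A sample × 100/A control).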
On the technique in general: DPPH is a stable violet radical that fades when it is reduced.

The subject of another series is L929. The series can be described thus: Cytotoxicity against mouse L929 cells by MTT assay. Type of series: cell-based. In outline:
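L929 mouse fibroblasts (DSMZ) were grown in high-glucose DME with 10% fetal calf serum at 37 °C and 10% CO2. Cell suspension (120 µL at 50 000/mL) was added to 60 µL of serial compound dilutions in microtiter plates. Growth was determined by MTT after 5 days, with concentrations expressed in µg/mL.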
In general terms: Formazan colour is commonly taken as a measure of viable cells.

Another series concerns Mycolicibacterium phlei. The experiment in a line: Antimicrobial activity against Mycobacterium phlei at 20 ug by agar diffusion test. Type of series: functional. The following applies: read-out: IZ. In outline:
as §1

A further series relates to Pseudomonas aeruginosa. The series can be described thus: Antimicrobial activity against Pseudomonas aeruginosa at 20 ug by agar diffusion test. Type of series: functional. The following applies: read-out: IZ. In outline:
as §1

A further series has as its system Klebsiella pneumoniae. The experiment in a line: Antimicrobial activity against Klebsiella pneumoniae at 20 ug by agar diffusion test. Type of series: functional. The settings on record: read-out: IZ. In outline:
as §1

A short description of series [2]: DPPH radical scavenging activity at 40 umol/L relative to control. Type of series: functional. The essentials:
as §3

For a further series, the system named is Candida albicans. The experiment in a line: Antimicrobial activity against Candida albicans at 20 ug by agar diffusion test. Type of series: functional. The following applies: read-out: IZ. The essentials:
as §2

Another series has as its system Saccharomyces cerevisiae. The experiment in a line: Antimicrobial activity against Saccharomyces cerevisiae at 20 ug by agar diffusion test. The format is functional. The following applies: read-out: IZ. The essentials:
as §2

The test system of a further series is Staphylococcus aureus. The series can be described thus: Antimicrobial activity against Staphylococcus aureus at 20 ug by agar diffusion test. Type of series: functional. The settings on record: read-out: IZ. In outline: as §1
Another series has as its system Botrytis cinerea. The experiment in a line: Antimicrobial activity against Botrytis cinerea at 20 ug by agar diffusion test. The settings on record: read-out: IZ. The format is functional. In outline: (§4)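 Fungal spores were rinsed from well-grown Petri dishes with 10 mL sterile water, and 1 mL of the suspension was mixed into 100 mL molten agar. Disks (6 mm) with 20 µg compound (20 µL, 1 mg/mL in methanol) were placed on the agar. Plates were incubated at 30 °C, and zone diameter (mm) was scored after 1 and 2 days.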

The test system of series [3] is Globisporangium debaryanum. The experiment in a line: Antimicrobial activity against Pythium debaryanum at 20 ug by agar diffusion test. The settings on record: read-out: IZ. The format is functional. In outline:
as §4

Another series relates to Aspergillus fumigatus. The series can be described thus: Antimicrobial activity against Aspergillus fumigatus at 20 ug by agar diffusion test. The following applies: read-out: IZ. The format is functional. In outline:
as §4

Another series deals with Micrococcus luteus. The experiment in a line: Antimicrobial activity against Micrococcus luteus at 20 ug by agar diffusion test. The following applies: read-out: IZ. Type of series: functional. In outline: as §1

≈ marks a conversion by molar mass, not a printed value.

Regarding `C[C@H]1CCC2C(C)(C)CCC[C@]2(C)/C1=C/c1cc(O)c(O)c(/C=N/CCS(=O)(=O)O)c1OS(=O)(=O)O` (some centres undefined) [SIPHONODICTYAL B1], the zone of inhibition at 20 µg/disc in the series on Escherichia coli, in the series on Wickerhamomyces anomalus, in the series on Mycolicibacterium phlei, with Pseudomonas aeruginosa, in the series with Klebsiella pneumoniae and in the series on Candida albicans was 0 mm throughout. Moreover, the zone of inhibition at 20 µg/disc in the series with Saccharomyces cerevisiae is 0 mm; in the series on Staphylococcus aureus, 12 mm; with Botrytis cinerea it was 13 mm; in series [3] it was 0 mm; in the series with Aspergillus fumigatus, 0 mm; with Micrococcus luteus, 0 mm. Besides, the Activity stood at 80.8% in [1], 10 µg/mL in the series on L929 and 23.5% in [2].

For orientation: IC50 means the concentration that inhibits the measured activity by half. For `C[C@H]1CCC2C(C)(C)CCC[C@]2(C)/C1=C/c1cc(O)c(O)c(C=O)c1OS(=O)(=O)O` (some centres undefined) [SIPHONODICTYAL B2], the zone of inhibition at 20 µg/disc with Escherichia coli, with Mycolicibacterium phlei, with Pseudomonas aeruginosa, in the series on Klebsiella pneumoniae, in the series on Candida albicans and with Saccharomyces cerevisiae was 0 mm in each case. Also, the zone of inhibition at 20 µg/disc in the series on Staphylococcus aureus is 13 mm; in the series on Botrytis cinerea, 15 mm; in series [3], 0 mm; with Aspergillus fumigatus, 0 mm; in the series on Micrococcus luteus, 0 mm. Moreover, the Activity in series [1] is 88.8%; in [2], 25.3%. The compound also yielded an IC50 in the series on L929 of 6 µg/mL (≈ 13.7 µM).

As to `C[C@H]1CCC2C(C)(C)CCC[C@]2(C)/C1=C/c1cc(O)c(O)c(C=O)c1O` (some centres undefined) [SIPHONODICTYAL B], the zone of inhibition at 20 µg/disc in the series on Escherichia coli was found to be 9 mm; in the series with Saccharomyces cerevisiae, 0 mm; in the series with Staphylococcus aureus, 12 mm; in the series on Aspergillus fumigatus it was 15 mm. For the same compound, the Activity in the series on L929 came out at 0.2 µg/mL.

Regarding `C=C1CCCC2[C@](C)(Cc3cc(C=O)cc(O)c3OS(=O)(=O)O)[C@@H](C)CC[C@]12C` (some centres undefined) [SIPHONODICTYAL G], the zone of inhibition at 20 µg/disc in the series with Escherichia coli, with Wickerhamomyces anomalus, in the series on Mycolicibacterium phlei, in the series on Pseudomonas aeruginosa, in the series with Klebsiella pneumoniae and in the series with Candida albicans was 0 mm each time. For the same compound, the zone of inhibition at 20 µg/disc (with Saccharomyces cerevisiae; in the series with Staphylococcus aureus; in the series on Botrytis cinerea; in [3]; with Aspergillus fumigatus; in the series on Micrococcus luteus) was 0 mm throughout. Also, the Activity in [1] was determined as 32.2%; in the series with L929, 10 µg/mL; in series [2], 5.9%.

Turning to `C=C1CCCC2[C@](C)(Cc3cc(CO)cc(O)c3OS(=O)(=O)O)[C@@H](C)CC[C@]12C` (some centres undefined) [SIPHONODICTYOL G], the zone of inhibition at 20 µg/disc with Escherichia coli, in the series with Wickerhamomyces anomalus, in the series on Mycolicibacterium phlei, in the series with Pseudomonas aeruginosa, in the series on Klebsiella pneumoniae and in the series on Candida albicans was 0 mm each time. Besides, the zone of inhibition at 20 µg/disc came to 0 mm in the series on Saccharomyces cerevisiae; 0 mm with Staphylococcus aureus; 15 mm in the series on Botrytis cinerea; 0 mm in series [3]; 0 mm in the series on Aspergillus fumigatus; 0 mm in the series with Micrococcus luteus. Further, the Activity in series [1] is 39.8%; with L929, over 40 µg/mL; in series [2], 2.6%.

Regarding `C[C@H]1CCC2C(C)(C)CCC[C@]2(C)/C1=C/c1cc(OS(=O)(=O)O)c(O)c(C=O)c1OS(=O)(=O)O` (some centres undefined) [SIPHONODICTYAL B3], the zone of inhibition at 20 µg/disc in the series with Escherichia coli, in the series on Wickerhamomyces anomalus, with Mycolicibacterium phlei, in the series on Pseudomonas aeruginosa, in the series on Klebsiella pneumoniae and in the series on Candida albicans was 0 mm throughout. The zone of inhibition at 20 µg/disc (in the series with Saccharomyces cerevisiae; in the series with Staphylococcus aureus; with Botrytis cinerea; in series [3]; in the series with Aspergillus fumigatus; in the series on Micrococcus luteus) was 0 mm each time. Besides, the Activity in the series with L929 is over 40 µg/mL.

As to `O=C1O[C@H]([C@@H](O)CO)C(O)=C1O`, the Activity in series [1] stood at 95.3%; in [2], 27%.

Source of the values: ChEMBL document CHEMBL1142105, “Bioactive metabolites from the Caribbean sponge Aka coralliphagum” (J Nat Prod, 2007).
